# From PubChem
# An excerpt weighted towards active compounds, which were near 3% of everything screened.
# MPTP inh = blocks calcium-induced mitochondrial swelling; 360,000 tested, 1.4% active; inhibition, % at 10 µM; AID 602449; isolated mouse mitochondria, Ca2+ swelling absorbance, 30 min;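 active means inhibition of 50% or more, scaled per plate between neutral and stimulator controls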;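 further: 0% = DMSO wells given calcium and 100% = 1 mM EGTA wells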
# Apaf1 inhib = blocks human Apaf-1 apoptosome activity. O14727. reconstituted apoptosome caspase-3 activity, DEVD-Rh110 fluorescence. inhibition, % at 20 µM. 330,000 tested, 0.71% active. AID 489030; active means inhibition of at least 40% at 20 µM;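 further: plate controls were DMSO wells for no effect and DEVD-CHO caspase inhibitor wells for full effect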
#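 System – cell-free apoptosome with Apaf-1, procaspase-3 and caspase-9 · Buffer or medium – pH 7.5 Hepes buffer with CHAPS, BSA, DTT · Also added – cytochrome c with DEVD-Rh110 · Times – 30 min compound preincubation, 50 min activation, room temperature · Technique – Rh110 fluorescence intensity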
# Exocytosis inh = lytic granule exocytosis inhibition | 360,000 tested, 0.66% active | TALL-104 LAMP-1 surface exposure, flow cytometry; cells stimulated with thapsigargin and PMA | inhibition, % at 10 µM;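 active means inhibition above about 55%, limit read from the data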
# iPSC survival up = hiPSC single-cell survival enhancement; ATPlite luminescence; 100% = ROCK inhibitor wells, 0% = DMSO; survival enhancement, % at 20 µM; 360,000 tested, 0.044% active; AID 602274; in the data active means survival enhancement above about 18%;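 further: cells exposed to compounds for 16 hours before the ATP read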
# MIN6 prolif = inducers of beta-cell replication in MIN6 cells | MIN6 cells proliferation, ATPlite luminescence, 48 h; cells starved in 0.2% serum; 100% = growth in 10% serum | AID 2380 | proliferation, % at 10 µM | 330,000 tested, 0.29% active;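 active means compounds whose signal lies at least 3.5 SD above the mean of all wells on their plate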;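 further: 0% = DMSO-treated cells in low-serum medium and 100% = 10% serum control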
# UBC13 inh = blocks human UBC13 polyubiquitin chain formation. P61088. TR-FRET. inhibition, % at 20 µM. 330,000 tested, 0.47% active; in the data active means inhibition above about 45%, passing the limit was not always enough
# Rh123 counter = mitochondrial membrane potential, counter-screen. shares compounds with MPTP inh. isolated mitochondria, Rhodamine 123 fluorescence. inhibition, % at 10 µM. 5,000 tested, 78% active. AID 624504; in the data active means inhibition above about 22%;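 further: 0% = DMSO vehicle and 100% = positive control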
# MPTP swell DR = MPTP inhibition, dose response swelling confirmation | shares compounds with MPTP inh | isolated mitochondria swelling, absorbance | IC50, µM | 780 tested, 58% active | AID 651561; in the data active means IC50 below about 20 µM
# MPTP counter DR = MPTP inhibitor counter-screen activity, dose response; shares compounds with MPTP inh; isolated mitochondria counterscreen, fluorescence read-out; IC50, µM; 780 tested, 49% active; AID 651564; in the data active means IC50 below about 80 µM
# Numbers without * were called inactive; i = inactive; ? = inconclusive; · = no result shown.
SMILES,MPTP inh,Apaf1 inhib,Exocytosis inh,iPSC survival up,MIN6 prolif,UBC13 inh,Rh123 counter,others
S=C(Nc1ccc(Cl)cc1)Nc1ccc2cn[nH]c2c1,93*,10,-1,-1,-3,1,89*,
CCc1ccc(NC(=O)c2nc(S(=O)(=O)Cc3ccccc3)ncc2Cl)cc1,-5,17,36,0,-8,-3,·,
O=C(COc1ccc(-c2ccccc2)cc1)Nc1cccnc1,87*,2,-8,-3,-8,6,102*,
O=C(CSc1nc2ccccc2s1)NNC(=S)Nc1ccc(Cl)cc1,93*,3,-2,-1,-1,-15,86*,
CC(CC(=O)O)CC(=O)Nc1cc(C(F)(F)F)cc(C(F)(F)F)c1 (stereo not drawn),2,-9,0,1,-2,-6,·,
COc1ccc(C(=O)Nc2ccc(Cl)c(S(=O)(=O)N3CCOCC3)c2)cc1,0,9,2,0,-3,0,·,
O=C1CCCCN1CCC(=O)N1CCCC(N2CCN(c3ccccc3)CC2)C1 (stereo not drawn),-3,-13,-7,0,2,3,·,
CCOC(=O)/C(C#N)=C1/C=C(C)NC(c2ccccc2O)=N1,94*,10,14,0,-6,20,89*,
CCOC(=O)c1c(NC(=O)C2COc3ccccc3O2)sc2c1CC(C)(C)NC2(C)C (stereo not drawn),0,-1,9,-1,-6,18,·,
O=c1cc(C(F)(F)F)nc(SCc2cccc3ccccc23)[nH]1,78*,-1,10,0,-8,-9,85*,
Cc1nonc1NC(=O)CSc1nc(C23CC4CC(CC(C4)C2)C3)nc2ccccc12,79*,17,22,-1,-6,11,72*,
O=C(CSc1nnnn1C1CC2CCC1C2)Nc1ccnc2ccccc12 (stereo not drawn),98*,-2,-2,2,-4,4,101*,
Fc1ccc(CN2CCN3CCCC3C2C2CCCCC2)cc1F (stereo not drawn),56*,-2,2,3,-2,11,-12,MPTP swell DR=16*;MPTP counter DR=>80
O=C(NC(Nc1ncc(S(=O)(=O)c2ccc([N+](=O)[O-])cc2)s1)(C(F)(F)F)C(F)(F)F)c1ccc(Cl)cc1,100*,3,7,-3,-5,-10,87*,
Cc1nc(Nc2ccc(F)cc2)[nH]c(=O)c1CCC(C)C,95*,19,-2,-4,-5,5,77*,
Cc1ccccc1S(=O)(=O)Cc1ccc(C(=O)NC2CCCCC2)o1,-1,2,-6,0,4,1,·,
CCCN1C(=O)/C(=C/c2ccc(C)s2)SC1=Nc1ccc(OC)cc1,-7,5,1,4,1,5,·,
COC(=O)c1cccc2c1-c1ccccc1/C2=N\NC(N)=O,0,14,4,-1,-5,-6,·,
O=NN(CCCl)C(=O)NCC1=C[N+](=O)CC=C1,0,·,-5,0,·,·,·,
Cn1nc(OC(=O)Nc2cccc(Cl)c2)cc1C(F)(F)F,88*,9,1,2,-5,-5,87*,
Cc1ccc(S(=O)(=O)Nc2ccc(C(=O)NCc3cccnc3)cc2)cc1,0,5,-3,0,1,3,·,
CC(=O)c1ccc(C(=O)N2CCCC(CO)(Cc3ccccc3C)C2)s1 (stereo not drawn),0,14,2,0,-1,-4,·,
Cc1cccc(Oc2cc(NC(=O)Cn3cnc([N+](=O)[O-])n3)cc([N+](=O)[O-])c2)c1,77*,·,1,0,·,·,66*,
CCCCc1ccc(NC(=S)NCCc2ccc(F)cc2)cc1,82*,27,35,-4,-6,-3,105*,
COC(=O)[C@H](C)NC(=O)N1CCC(Cc2ccccc2)CC1,0,-2,?,-1,-4,7,·,
SMILES,MPTP inh,Apaf1 inhib,Exocytosis inh,iPSC survival up,MIN6 prolif,UBC13 inh,Rh123 counter,others
COc1ccc(Cl)cc1C(=O)Nc1ccc(CN2CCCCC2)cc1,57*,7,-1,3,-5,2,-4,MPTP swell DR=7.1*;MPTP counter DR=>80
CCC1CCCCN1C(=O)c1cccc(S(=O)(=O)Nc2cc(C(F)(F)F)ccc2Cl)c1 (stereo not drawn),74*,23,1,0,-2,-16,81*,
CCC(C)c1ccc(N(CC(=O)NC(C)(C)C)C(=O)CNC(=O)c2cccs2)cc1 (stereo not drawn),-1,21,4,0,-6,-8,·,
CCOC(=O)c1ccc(NC(=S)Nc2ccc3[nH]c(=O)[nH]c3c2)cc1,74*,-8,-2,1,1,-4,59*,
CC(=O)C[C@H](O)CC(=O)[C@@H]1OC(=O)CCCCCCCCc2ccccc21,0,19,1,-2,-4,-10,·,
CCCn1c(=S)[nH]c2cc(C(=O)N3CCc4ccccc43)ccc2c1=O,60*,18,2,0,-4,-4,48*,
Cc1oc(S(=O)(=O)N2CCCCC2)cc1NC(=O)Nc1ccc(F)cc1,77*,-2,1,-1,-2,-5,87*,
Nc1ccc2nc(SCC(=O)Nc3ccc(N4CCOCC4)c(Cl)c3)sc2c1,58*,11,-10,1,-5,-8,7,MPTP swell DR=18*;MPTP counter DR=28*
Cc1cccc(C(=O)N2CCc3cc(-c4csc(NC(=O)CN5CCCC5)n4)ccc32)c1,86*,21,-6,1,0,8,5,MPTP swell DR=i;MPTP counter DR=37*
Cc1cccc2sc(NC(=O)CSc3nc4ccccc4o3)nc12,70*,9,-3,-1,-6,11,15,MPTP swell DR=>100;MPTP counter DR=6.1*
CCN1/C(=C/c2ccc3cc(C)ccc3[n+]2CC)Sc2cc(C)ccc21,98*,·,85*,-5,·,·,103*,
O=C(Nc1ccc(Cl)c(Cl)c1)O/N=C/c1ccncc1,104*,12,-1,4,0,-8,78*,
COc1ccc(Nc2sc(C(=O)c3ccc(Cl)cc3)c(N)c2C(=O)Nc2ccccc2OC)cc1,68*,15,0,1,-4,-31,75*,
CCOc1ccc(OCCC(=O)N(CC)CC(=O)Nc2c(F)cccc2F)cc1,0,-16,4,-2,-3,2,·,
COc1ccc(N=c2cc(-c3ccc(OC)cc3)oc3ccccc23)cc1,27,0,8,0,0,0,·,
Cc1nn(-c2cc(C(F)(F)F)ccc2Cl)c2nc(C(F)(F)F)[nH]c(=O)c12,2,12,-6,5,-3,-4,·,
